# Data: ChEMBL document CHEMBL4342411, “Novel multitarget 5-arylidenehydantoins with arylpiperazinealkyl fragment: Pharmacological evaluation and investigation of cytotoxicity and metabolic stability” (Bioorg Med Chem, 2019)
# Target: T1, 5-hydroxytryptamine receptor 7 (Homo sapiens, UniProt P34969)
# Test: Antagonist activity at human recombinant 5-HT7 receptor expressed in CHOK1 cells measured after 60 mins in the presence of serotonin by LANCE TR-FRET assay relative to control
# Assay type: cell-based
# Conditions: not given
# T1 sequence (P34969 whole entry): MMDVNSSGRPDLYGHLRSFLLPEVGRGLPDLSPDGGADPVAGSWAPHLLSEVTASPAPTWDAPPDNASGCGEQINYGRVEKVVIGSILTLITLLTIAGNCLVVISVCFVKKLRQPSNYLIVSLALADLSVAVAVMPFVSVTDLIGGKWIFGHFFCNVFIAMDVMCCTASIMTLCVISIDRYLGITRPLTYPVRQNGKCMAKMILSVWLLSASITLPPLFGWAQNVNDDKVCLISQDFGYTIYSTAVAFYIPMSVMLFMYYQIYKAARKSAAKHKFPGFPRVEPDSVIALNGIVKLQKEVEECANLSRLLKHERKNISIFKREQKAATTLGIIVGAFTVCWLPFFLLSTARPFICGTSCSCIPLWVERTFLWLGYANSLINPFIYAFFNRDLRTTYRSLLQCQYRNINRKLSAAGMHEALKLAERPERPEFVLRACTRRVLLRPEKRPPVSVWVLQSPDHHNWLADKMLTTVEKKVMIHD
row,Emax [%],Compound
1,8,CC1CCN(CC[C@H]2CCCN2S(=O)(=O)c2cccc(O)c2)CC1

# System: not listed separately
# Test: in vitro
# Conditions: CD1, mouse, microsomes
row,half-life [h],Compound
1,1.41,CC(C)NCC(O)COc1cccc2ccccc12 (stereo unspecified) [PROPRANOLOL]

# Target: T1, 5-hydroxytryptamine receptor 7
# Test: biochemical
# Assay type: cell-based, CHO
# Conditions: not given
row,Compound,Ki [nM]
1,COc1ccc(/C=C2\NC(=O)N(CCCN3CCN(c4ncccn4)CC3)C2=O)cc1OC,74
2,COc1ccc(/C=C2\NC(=O)N(CCCN3CCN(c4cccc(Cl)c4Cl)CC3)C2=O)cc1OC1CCCC1,380

# Target: 5-hydroxytryptamine receptor 2A (Homo sapiens) (UniProt P28223)
# Test: not given
# Conditions: HEK293, at 0.1 µM
# 5-hydroxytryptamine receptor 2A (Homo sapiens), sequence (P28223 whole entry): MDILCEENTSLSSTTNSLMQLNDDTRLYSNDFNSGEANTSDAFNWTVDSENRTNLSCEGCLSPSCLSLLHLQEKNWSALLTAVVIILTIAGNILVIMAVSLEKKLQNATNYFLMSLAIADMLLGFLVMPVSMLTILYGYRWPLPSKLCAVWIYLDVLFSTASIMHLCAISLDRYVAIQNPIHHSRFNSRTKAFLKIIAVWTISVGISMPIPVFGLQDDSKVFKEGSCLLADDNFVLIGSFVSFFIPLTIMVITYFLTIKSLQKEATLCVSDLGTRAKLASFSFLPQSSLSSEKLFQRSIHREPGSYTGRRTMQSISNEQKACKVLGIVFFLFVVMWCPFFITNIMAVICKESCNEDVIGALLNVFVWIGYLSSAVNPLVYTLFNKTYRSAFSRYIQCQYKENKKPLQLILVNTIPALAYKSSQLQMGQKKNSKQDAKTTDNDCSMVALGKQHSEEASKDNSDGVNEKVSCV
row,Compound,inhibition [%]
1,COc1ccc(/C=C2\NC(=O)N(CCCN3CCN(c4ncccn4)CC3)C2=O)cc1OC,23
2,COc1ccc(/C=C2\NC(=O)N(CCCN3CCN(c4cccc(Cl)c4Cl)CC3)C2=O)cc1OC1CCCC1,27

# Target: 3',5'-cyclic-AMP phosphodiesterase 4B (Homo sapiens) (UniProt Q07343)
# Test: Inhibition of human recombinant full length N-terminal GST-tagged PDE4B1 expressed in baculovirus infected Sf9 cells at 10^-5 M using cAMP as substrate incubated for 20 mins followed by substrate addition by luciferase assay relative to control
# Conditions: not given
# 3',5'-cyclic-AMP phosphodiesterase 4B (Homo sapiens), sequence (Q07343 whole entry): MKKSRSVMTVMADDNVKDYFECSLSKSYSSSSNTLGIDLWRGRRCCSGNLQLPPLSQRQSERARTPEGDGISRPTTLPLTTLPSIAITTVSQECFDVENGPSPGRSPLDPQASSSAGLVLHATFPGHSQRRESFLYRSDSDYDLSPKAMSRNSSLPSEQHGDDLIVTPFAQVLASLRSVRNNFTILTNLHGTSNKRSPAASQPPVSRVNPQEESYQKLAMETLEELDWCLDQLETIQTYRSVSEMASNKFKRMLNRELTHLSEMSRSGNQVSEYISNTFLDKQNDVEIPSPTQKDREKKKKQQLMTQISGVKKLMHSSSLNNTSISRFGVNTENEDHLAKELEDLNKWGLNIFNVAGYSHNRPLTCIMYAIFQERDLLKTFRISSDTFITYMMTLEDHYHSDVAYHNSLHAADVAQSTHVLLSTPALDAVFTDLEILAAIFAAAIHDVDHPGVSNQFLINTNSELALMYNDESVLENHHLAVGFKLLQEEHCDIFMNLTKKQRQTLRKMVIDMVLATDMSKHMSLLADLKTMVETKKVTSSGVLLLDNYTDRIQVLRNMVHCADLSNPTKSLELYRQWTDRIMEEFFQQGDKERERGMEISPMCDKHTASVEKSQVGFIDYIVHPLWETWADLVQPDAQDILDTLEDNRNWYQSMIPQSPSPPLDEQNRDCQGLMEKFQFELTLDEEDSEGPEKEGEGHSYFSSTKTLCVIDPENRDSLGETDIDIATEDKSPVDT
row,Compound,inhibition [%]
1,COc1ccc(/C=C2\NC(=O)N(CCCN3CCN(c4ncccn4)CC3)C2=O)cc1OC,1
2,COc1ccc(/C=C2\NC(=O)N(CCCN3CCN(c4cccc(Cl)c4Cl)CC3)C2=O)cc1OC1CCCC1,3

# Target: 5-hydroxytryptamine receptor 6 (Homo sapiens) (UniProt P50406)
# Test: Displacement of [3H]-LSD from human recombinant 5-HT6 receptor expressed in CHO cells at 10^-6 M incubated for 60 mins by microbeta2 scintillation counter relative to control
# Assay type: cell-based
# Conditions: not given
# In short: (§1)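 Radioligand displacement from recombinant human receptor membranes, tested at two final concentrations (10^-6 and 10^-7 M), with scintillation counting. Results were expressed as percent inhibition of specific binding.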
# 5-hydroxytryptamine receptor 6 (Homo sapiens), sequence (P50406 whole entry): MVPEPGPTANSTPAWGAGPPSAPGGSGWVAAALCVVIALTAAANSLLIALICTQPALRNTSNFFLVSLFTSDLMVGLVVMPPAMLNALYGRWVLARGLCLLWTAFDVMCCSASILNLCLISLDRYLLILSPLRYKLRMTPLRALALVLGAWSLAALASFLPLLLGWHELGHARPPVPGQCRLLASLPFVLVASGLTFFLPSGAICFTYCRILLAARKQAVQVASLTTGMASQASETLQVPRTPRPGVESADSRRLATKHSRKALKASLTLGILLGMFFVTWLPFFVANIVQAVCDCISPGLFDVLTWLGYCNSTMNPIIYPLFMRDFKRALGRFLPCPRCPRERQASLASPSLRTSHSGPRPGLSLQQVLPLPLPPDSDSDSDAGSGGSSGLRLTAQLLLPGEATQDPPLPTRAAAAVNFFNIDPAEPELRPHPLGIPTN
row,Compound,inhibition [%]
1,COc1ccc(/C=C2\NC(=O)N(CCCN3CCN(c4ncccn4)CC3)C2=O)cc1OC,15
2,COc1ccc(/C=C2\NC(=O)N(CCCN3CCN(c4cccc(Cl)c4Cl)CC3)C2=O)cc1OC1CCCC1,70

# Target: 5-hydroxytryptamine receptor 2A (Homo sapiens) (UniProt P28223)
# Test: not given
# Conditions: HEK293, at 1 µM
row,Compound,inhibition [%]
1,COc1ccc(/C=C2\NC(=O)N(CCCN3CCN(c4ncccn4)CC3)C2=O)cc1OC,78
2,COc1ccc(/C=C2\NC(=O)N(CCCN3CCN(c4cccc(Cl)c4Cl)CC3)C2=O)cc1OC1CCCC1,96

# Target: 5-hydroxytryptamine receptor 6 (Homo sapiens) (UniProt P50406)
# Test: Displacement of [3H]-LSD from human recombinant 5-HT6 receptor expressed in CHO cells at 10^-7 M incubated for 60 mins by microbeta2 scintillation counter relative to control
# Assay type: cell-based
# Conditions: not given
# In short: as §1
row,Compound,inhibition [%]
1,COc1ccc(/C=C2\NC(=O)N(CCCN3CCN(c4ncccn4)CC3)C2=O)cc1OC,8
2,COc1ccc(/C=C2\NC(=O)N(CCCN3CCN(c4cccc(Cl)c4Cl)CC3)C2=O)cc1OC1CCCC1,0

# Target: T2, 5-hydroxytryptamine receptor 1A (Homo sapiens, UniProt P08908)
# T2 sequence (P08908 whole entry): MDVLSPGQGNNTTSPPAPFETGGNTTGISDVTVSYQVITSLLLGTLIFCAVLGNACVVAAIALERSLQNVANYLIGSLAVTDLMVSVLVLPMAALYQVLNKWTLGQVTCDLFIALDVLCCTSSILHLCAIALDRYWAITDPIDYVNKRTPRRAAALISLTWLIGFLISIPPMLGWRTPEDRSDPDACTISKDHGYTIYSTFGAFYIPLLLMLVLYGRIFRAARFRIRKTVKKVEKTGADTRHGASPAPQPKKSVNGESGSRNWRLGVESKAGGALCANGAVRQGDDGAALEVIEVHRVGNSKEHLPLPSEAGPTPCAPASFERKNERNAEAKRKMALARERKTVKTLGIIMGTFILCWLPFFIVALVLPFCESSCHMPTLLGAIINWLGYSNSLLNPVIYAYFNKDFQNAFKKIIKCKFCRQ
# Test: Displacement of [3H]-8-OH-DPAT from human recombinant 5-HT1A receptor expressed in HEK293 cells incubated for 60 mins by microbeta2 scintillation counter
# Assay type: cell-based
# Conditions: not given
row,Compound,Ki [nM]
1,COc1ccc(/C=C2\NC(=O)N(CCCN3CCN(c4ncccn4)CC3)C2=O)cc1OC,12
2,COc1ccc(/C=C2\NC(=O)N(CCCN3CCN(c4cccc(Cl)c4Cl)CC3)C2=O)cc1OC1CCCC1,> 1000
